In brackets after ≈: the same amount, converted by molar mass.
Legend:
MCF7 = assay: Growth inhibition of human MCF7 cells after 48 hrs by MTT assay; type: functional; details: MCF7, 48 h
Summary of the method: (§1)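 Cells seeded at 4 × 10^3 per well, grown 24 h, then treated 48 h at 0.004–100 µM from 100 or 25 mM DMSO stocks. Controls were 0.1% DMSO and phenyl arsine oxide. MTT (5 mg/mL) added for 2 h, formazan dissolved in DMSO, A490 read. […] HeLa/MCF-7 in DMEM, MES-SA lines in RPMI-1640, all with 10% FBS.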

HeLa = assay: Growth inhibition of human HeLa cells after 48 hrs by MTT assay; type: functional; summary of the method: as §1
[1] = Aqueous solubility of the compound by spectrophotometric analysis; type: physicochemical
Summary of the method: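 Compound dispersed in ultrapure water at >0.5 mg/mL; supernatant centrifuged repeatedly until no pellet remained, then diluted 1:2 (solution:DMSO). Concentration read from absorbance at peak 335–336 nm against a calibration line made in 1:2 water/DMSO, and corrected for the DMSO dilution.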

[2] = molecular target: T1, Tubulin beta (Homo sapiens) (UniProt P68371+Q9H4B7+Q13509+P04350+Q3ZCM7+P07437+Q13885+Q9BVA1+Q9BUF5+A6NNZ2); assay: Inhibition of [3H] radiolabelled colchicine binding to tubulin beta (unknown origin) at 1 uM by DEAE-cellulose filter method; type: protein assay
[3] = molecular target: T1, Tubulin beta (Homo sapiens); assay: Inhibition of [3H] radiolabelled colchicine binding to tubulin beta (unknown origin) at 5 uM by DEAE-cellulose filter method; type: protein assay

SMILES	GI50 (MCF7) [µM]	GI50 (HeLa) [µM]	solubility [1] [µM]	inhibition [2] [%]	inhibition [3] [%]
O=C(c1ccc(O)cc1)c1[nH]c2[nH]c(=O)[nH]c(=O)c2c1-c1ccc(O)cc1	> 100	> 100			
Nc1ncnc2[nH]c(C(=O)c3ccccc3)c(-c3ccccc3)c12	3.9	4.4			
N#Cc1cccc(-c2c(C(=O)c3ccccc3)[nH]c3[nH]cnc(=O)c23)c1	0.25	0.19			
O=C(c1ccc(O)cc1)c1[nH]c2[nH]cnc(=O)c2c1-c1cc(Br)cc(Br)c1	0.26	0.3			
COc1cc(-c2c(C(=O)c3ccccc3)[nH]c3[nH]cnc(=O)c23)cc(Br)c1OC	10	7.1			
Nc1ncnc2[nH]c(C(=O)c3ccccc3)c(-c3cccs3)c12	15	28			
O=C(c1ccc(OCc2ccccc2)cc1)c1[nH]c2[nH]cnc(=O)c2c1-c1ccccc1	0.053	0.045			
O=C(c1ccccc1)c1[nH]c2[nH]c(=S)[nH]c(=S)c2c1-c1cc(Br)cc(Br)c1	> 100	> 100			
COc1ccc(C(=O)c2[nH]c3[nH]c(=O)[nH]c(=O)c3c2-c2ccc(OC)cc2)cc1	> 100	> 100			
Nc1ncnc2[nH]c(C(=O)c3ccccc3)c(-c3c(Cl)cccc3Cl)c12	> 100	> 100			
COc1ccc(C(=O)c2[nH]c3[nH]cnc(=O)c3c2-c2cc(OC)c(OC)c(OC)c2)cc1	7	> 100			
O=C(c1ccccc1)c1[nH]c2ncnc(-c3ccccc3)c2c1-c1cccnc1	51	45			
COc1cc(-c2c(C(=O)c3ccc(O)cc3)[nH]c3[nH]cnc(=O)c23)ccc1O	3	5			
O=C(c1ccccc1)c1[nH]c2[nH]cnc(=O)c2c1-c1cccc(Br)n1	0.135	0.15			
O=C(c1ccccc1)c1[nH]c2[nH]cnc(=O)c2c1-c1cccc(F)c1	0.07	0.065	65 (≈ 21.7 µg/mL)		
N#Cc1cccc(-c2c(C(=O)c3ccc(OCc4ccccc4)cc3)[nH]c3ncnc(N)c23)c1	> 100	> 100			
O=C(c1ccc(F)cc1)c1[nH]c2[nH]cnc(=O)c2c1-c1cc(Br)cc(Br)c1	0.8	6.3			
O=C(c1ccccc1)c1[nH]c2[nH]cnc(=O)c2c1-c1cc(Br)cs1	56	43			
O=C(c1ccccc1)c1[nH]c2[nH]cnc(=O)c2c1-c1cccc(Br)c1	0.06	0.13			
O=C(c1ccc(O)cc1)c1[nH]c2[nH]cnc(=O)c2c1-c1ccccc1	0.3	0.4			
COc1ccc(C(=O)c2[nH]c3[nH]cnc(=O)c3c2-c2cc(Br)cc(Br)c2)cc1	0.11	0.3			
O=C(c1ccccc1)c1[nH]c2[nH]cnc(=O)c2c1-c1cccc(O)c1	1.09	0.86			
COc1ccc(/C=C\c2cc(OC)c(OC)c(OC)c2)cc1O				89	99

SMILES	GI50 (MCF7) [µM]	GI50 (HeLa) [µM]	solubility [1] [µM]	inhibition [2] [%]	inhibition [3] [%]
COc1cc(-c2c(C(=O)c3ccc(F)cc3)[nH]c3[nH]c(=O)[nH]c(=O)c23)cc(OC)c1OC	> 100	> 100			
COc1ccc(-c2c(C(=O)c3ccccc3)[nH]c3ncnc(-c4ccccc4)c23)cc1	75	70			
O=C(c1ccccc1)c1[nH]c2[nH]cnc(=O)c2c1-c1c(Cl)cccc1Cl	2.2	4.9			
Cc1ccc(-c2ncnc3[nH]c(C(=O)c4ccccc4)c(-c4cc(Br)cc(Br)c4)c23)cc1	7	9			
COc1cc(C(=O)c2[nH]c3[nH]c(=O)[nH]c(=O)c3c2-c2ccc(O)c(OC)c2)ccc1O	> 100	> 100			
COc1cc(-c2c(C(=O)c3ccc(O)cc3)[nH]c3[nH]c(=O)[nH]c(=O)c23)ccc1O	> 100	> 100			
COc1ccc(-c2c(C(=O)c3ccccc3)[nH]c3[nH]c(=O)[nH]c(=O)c23)cc1	14	80			
COc1cc(-c2c(C(=O)c3ccccc3)[nH]c3[nH]cnc(=O)c23)cc(OC)c1OC	33	48			
COc1cc(C(=O)c2[nH]c3[nH]c(=O)[nH]c(=O)c3c2-c2cc(OC)c(OC)c(OC)c2)ccc1OCc1ccccc1	> 100	> 100			
O=C(c1ccc(OCc2ccccc2)cc1)c1[nH]c2[nH]cnc(=O)c2c1-c1cc(Br)cc(Br)c1	0.31	0.4			
O=C(c1ccc(Br)cc1)c1[nH]c2[nH]cnc(=O)c2c1-c1cc(Br)cc(Br)c1	0.6	2.2			
COc1ccc(C(=O)c2[nH]c3ncnc(-c4ccc(OC)cc4)c3c2-c2ccc(OC)cc2)cc1	8	20			
O=C(c1ccccc1)c1[nH]c2[nH]cnc(=O)c2c1-c1cccnc1	1.26	0.88			
O=C(c1ccc(O)cc1)c1[nH]c2[nH]cnc(=O)c2c1-c1ccc(O)cc1	2.8	4			
O=C(c1ccccc1)c1[nH]c2[nH]cnc(=O)c2c1-c1cccc(I)c1	0.15	0.2			
COc1cc(-c2c(C(=O)c3ccc(Br)cc3)[nH]c3[nH]c(=O)[nH]c(=O)c23)cc(OC)c1OC	> 100	> 100			
O=C(c1ccccc1)c1[nH]c2[nH]c(=O)[nH]c(=O)c2c1-c1cc(Br)cc(Br)c1	47	71			
Nc1ncnc2[nH]c(C(=O)c3ccccc3)c(-c3cncc(Br)c3)c12	> 100	> 100			
COc1cc(C(=O)c2[nH]c3[nH]c(=O)[nH]c(=O)c3c2-c2ccc(O)cc2)ccc1O	> 100	> 100			
O=C(c1ccccc1)c1[nH]c2[nH]cnc(=O)c2c1-c1cccc(Cl)c1	0.06	0.1			
COc1cc(-c2c(C(=O)c3ccccc3)[nH]c3[nH]cnc(=O)c23)cc(I)c1OC	40	8.2			
Nc1ncnc2[nH]c(C(=O)c3ccccc3)c(-c3cc(Br)cc(Br)c3)c12	> 100	> 100			
O=C(c1ccccc1)c1[nH]c2ncnc(-c3ccccc3)c2c1-c1cc(Br)cc(Br)c1	10	18			

Reference: ChEMBL document CHEMBL2417486, “Exploring natural product chemistry and biology with multicomponent reactions. 5. Discovery of a novel tubulin-targeting scaffold derived from the rigidin family of marine alkaloids” (J Med Chem, 2013)
